Data set [1] relates to Yellow fever virus. Description: Antiviral activity against IRES-luciferase tagged Yellow fever virus in BHK15 cells assessed as reduction of luciferase activity after 36 hrs. The data set is classed as functional, organism-based. The settings on record: BHK15, 36 h.
The nature of data set [2]: Cytotoxicity against BHK15 cells assessed as cell viability after 36 hrs by MTT assay. The data set is classed as cell-based, Mesocricetus auratus. The note with it: hamster, bhk15, 36 h. In general terms: Tetrazolium dyes change colour on reduction, which living cells bring about.
The nature of data set [3]: Therapeutic index, ratio of CC50 for BHK15 cells to EC50 IRES-luciferase tagged Yellow fever virus. The data set is classed as cell-based. The settings on record: hamster, read-out: Ratio CC50/EC50.
Data set [4] deals with Yellow fever virus. Description: Antiviral activity against IRES-luciferase tagged Yellow fever virus in BHK15 cells assessed as reduction of luciferase activity at 50 uM after 36 hrs. The data set is classed as functional. The note with it: BHK15, 36 h. The method, boiled down:
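Primary screen of the YFV-IRES-Luc (YFV 17D reporter) infection at MOI 0.1 in confluent BHK-15 cells. Compound was given at a single 50 µM concentration for ~36 h at 37 °C, 5% CO2. Percent inhibition came from lysate firefly luciferase luminescence versus DMSO-treated infected cells. Over 50% inhibition counted as active.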

The next data set concerns dengue virus type 2. The experiment in a line: Antiviral activity against Dengue virus 2 16681 in BHK15 cells at 50 uM after 48 hrs by immunofluorescence assay. The data set is classed as functional. The settings on record: Dengue virus, 16681, BHK15, 48 h. The method, boiled down: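 Den-2 strain 16681 added to BHK monolayers at MOI 0.025 for 1 h at room temperature, then washed with PBS. Overlaid with MEM + 2.5% FBS containing compound at 50 µM and kept at 34 °C for 48 h. Fixed cells were stained with anti-dengue capsid antibody (2 h), a TRITC secondary and DAPI. Infected versus total cells were counted in three random fields per well to give percent inhibition.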

`CC(=O)c1ccc(CN(Cc2ccc(C(C)=O)cc2)c2nc(C)c(C(=O)NCc3ccc(Cl)cc3Cl)s2)cc1`: the EC50 in the data set with Yellow fever virus [1] is > 50 µM.

Turning to `c1ccc(-c2cc(-c3ccccc3)[nH]n2)cc1`, in data set [2], the CC50 came to 123 µM. The EC50 in the data set with Yellow fever virus [1] worked out at 44 µM. Moreover, in data set [3], the selectivity ratio is 2.8.

In the case of `CC(=O)c1ccc(NC(=O)Nc2nc(C)c(C(=O)O)s2)cc1`, in the data set on Yellow fever virus [1], the EC50 was > 50 µM. For the compound `Cc1nc(-n2nc(-c3ccccc3)cc2-c2ccccc2)sc1C(=O)OC(C)C`, in the data set with Yellow fever virus [1], the EC50 was > 50 µM. The same measure, in the same setting: in the case of `CC(=O)c1ccc(NC(=O)Nc2nc(C)c(C(=O)NCc3ccc(Cl)cc3Cl)s2)cc1` it was > 50 µM; in that of `Cc1nc(-c2ccc(Cl)cc2)sc1C(=O)NCc1ccc(Cl)c(Cl)c1`, > 50 µM; in that of `Cc1nc(-c2ccc(Cl)cc2)sc1C(=O)OCC12CC3CC(CC(C3)C1)C2`, > 50 µM.

With `Nc1ccc(SCc2csc(-c3ccc(Cl)cc3)n2)cc1`, the CC50 in data set [2] came to 151 µM. The EC50 in the data set with Yellow fever virus [1] was 29 µM. Further, in data set [3], the selectivity ratio was 5.2. Consider `CCCCCCCCOC(=O)c1sc(-n2nc(-c3ccccc3)cc2-c2ccccc2)nc1C`, for which, in the data set on Yellow fever virus [1], the EC50 was > 50 µM. Turning to `ClCc1csc(-c2ccc(Cl)cc2)n1`, the EC50 in the data set on Yellow fever virus [1] is > 50 µM. Still for that read-out and setting: next, `COC(=O)c1sc(-c2ccccc2)nc1C`: > 50 µM.

Regarding `COC(=O)c1sc(-c2ccc(Cl)cc2)nc1C(Br)Br`, the inhibition at 50 µM with Yellow fever virus [4] and in the data set on dengue virus type 2 was 99% each time. Further, the CC50 in data set [2] was determined as 153 µM. In addition, the EC50 with Yellow fever virus [1] came out at 0.9 µM. Moreover, the selectivity ratio in data set [3] was determined as 170.

As for `Nc1ccc(SCc2csc(-c3cccnc3)n2)cc1`, the EC50 with Yellow fever virus [1] is > 50 µM. On to `CCOC(=O)c1sc(-n2nc(-c3ccccc3)cc2-c2ccccc2)nc1C`, for which, in the data set with Yellow fever virus [1], the EC50 is > 50 µM. For `Cc1nc(-n2nc(-c3ccccc3)cc2-c2ccccc2)sc1C(=O)OCc1ccc(I)cc1`, the EC50 in the data set with Yellow fever virus [1] was > 50 µM.

For `Nc1ccc(SCc2csc(-c3ccccc3)n2)cc1`, in data set [2], the CC50 amounted to 155 µM. For the same compound, the EC50 in the data set with Yellow fever virus [1] worked out at 37 µM. Also, the selectivity ratio in data set [3] was determined as 4.2. As to `COC(=O)c1sc(NC(=O)Nc2ccc(/C(C)=N/NC(=N)N)cc2)nc1C`, the EC50 in the data set with Yellow fever virus [1] was > 50 µM. Turning to `Nc1ccc(SCc2csc(-c3ccccc3Cl)n2)cc1`, in data set [2], the CC50 amounted to 131 µM. Moreover, the EC50 with Yellow fever virus [1] turned out to be 40 µM. Moreover, the selectivity ratio in data set [3] is 3.2. `Cc1nc(-n2nc(-c3ccccc3)cc2-c2ccccc2)sc1C(=O)OCC12CC3CC(CC(C3)C1)C2`: in the data set on Yellow fever virus [1], the EC50 was > 50 µM. On the same count and under the same terms, in the case of `C/C(=N\NC(N)=O)c1ccc(NC(=O)Nc2nc(C)c(C(=O)NCc3ccc(Cl)cc3Cl)s2)cc1` it was > 50 µM; in that of `COC(=O)c1sc(-c2ccncc2)nc1C`, > 50 µM; in that of `COC(=O)c1sc(N(Cc2ccc(C(C)=O)cc2)C(C)=O)nc1C`, > 50 µM. As for `CC(=O)c1ccc(NC(=O)Nc2nc(C)c(C(=O)NCc3ccc(Cl)c(Cl)c3)s2)cc1`, the half-maximal cytotoxic concentration (CC50) in data set [2] was found to be 138 µM. For the same compound, in the data set on Yellow fever virus [1], the EC50 turned out to be 37 µM. The selectivity ratio in data set [3] was 3.7.

As for `COC(=O)c1sc(N(Cc2ccc(C(C)=O)cc2)Cc2ccc(C(C)=O)cc2)nc1C`, the CC50 in data set [2] amounted to 200 µM. For the same compound, in the data set with Yellow fever virus [1], the EC50 stood at 25 µM. Further, the selectivity ratio in data set [3] came to 8. Consider `Cc1csc(-c2ccc(Cl)cc2)n1`, for which, in the data set on Yellow fever virus [1], the EC50 is > 50 µM. Take `COC(=O)c1sc(NC(=O)Nc2ccc(C(C)=O)cc2)nc1C`: the CC50 in data set [2] is 155 µM. Also, the EC50 in the data set on Yellow fever virus [1] was 13.9 µM. Also, the selectivity ratio in data set [3] amounted to 11.2. In the case of `C/C(=N\NC(=N)N)c1ccc(NC(=O)Nc2ccc(/C(C)=N/NC(=N)N)cc2)cc1`, the CC50 in data set [2] was 398 µM. The EC50 in the data set with Yellow fever virus [1] worked out at 13 µM. Besides, the selectivity ratio in data set [3] stood at 30.6. Turning to `Cc1nc(-n2nc(-c3ccccc3)cc2-c2ccccc2)sc1C(=O)O`, the EC50 with Yellow fever virus [1] was > 50 µM. Turning to `Cc1nc(-n2nc(-c3ccccc3)cc2-c2ccccc2)sc1C(=O)Oc1ccc(I)cc1`, in the data set with Yellow fever virus [1], the EC50 was > 50 µM. As to `COC(=O)c1sc(-c2ccc(Cl)cc2)nc1C`, the EC50 in the data set on Yellow fever virus [1] was > 50 µM. Take `Nc1ccccc1SCc1csc(-c2ccccc2Cl)n1`: the half-maximal cytotoxic concentration (CC50) in data set [2] came out at 133 µM. Besides, the EC50 with Yellow fever virus [1] came out at 46 µM. In addition, the selectivity ratio in data set [3] came to 2.9. As to `C/C(=N\NC(=N)N)c1ccc(NC(=O)Nc2nc(C)c(C(=O)NCc3ccc(Cl)cc3Cl)s2)cc1`, the CC50 in data set [2] turned out to be 154 µM. Moreover, the EC50 in the data set on Yellow fever virus [1] is 37.6 µM. Besides, the selectivity ratio in data set [3] was 4.1. `Nc1ccccc1SCc1csc(-c2cccnc2)n1`: the EC50 with Yellow fever virus [1] is > 50 µM. For `Nc1ccccc1SCc1csc(-c2ccc(Cl)cc2)n1`, in data set [2], the CC50 was determined as 61 µM. Besides, the concentration giving a half-maximal response (EC50) with Yellow fever virus [1] was 31 µM. The selectivity ratio in data set [3] was 2. On to `Nc1ccccc1SCc1csc(-c2ccccc2)n1`, for which, in data set [2], the CC50 is 119 µM. Moreover, in the data set on Yellow fever virus [1], the EC50 was 46 µM. For the same compound, in data set [3], the selectivity ratio came out at 2.6. As for `Clc1ccc(-c2nc(CSc3cccc(Cl)c3)cs2)cc1`, the EC50 in the data set on Yellow fever virus [1] was > 50 µM. On to `COC(=O)c1sc(NC(=O)Nc2ccc(/C(C)=N/NC(N)=O)cc2)nc1C`, for which the EC50 in the data set with Yellow fever virus [1] is > 50 µM. `Cc1nc(-n2nc(-c3ccccc3)cc2-c2ccccc2)sc1C(=O)NCc1ccc(Cl)c(Cl)c1`: the CC50 in data set [2] is 186 µM. Moreover, the EC50 in the data set on Yellow fever virus [1] was found to be 5 µM. Besides, the selectivity ratio in data set [3] amounted to 37.

Consider `Cc1nc(-n2nc(-c3ccccc3)cc2-c2ccccc2)sc1C(=O)/C=C/c1ccc(Cl)c(Cl)c1`, for which the CC50 in data set [2] amounted to 70 µM. Further, in the data set on Yellow fever virus [1], the EC50 is 51 µM. Also, the selectivity ratio in data set [3] is 1.37.

Usually EC50 stands for the concentration giving half of the maximal effect. As a reminder, the CC50 is the concentration at which the toxic effect on the cells reaches its halfway point. Broadly, the inhibition is the share of the control response that was lost under treatment.

The values are drawn from ChEMBL document CHEMBL1155832, “Design, synthesis, and biological evaluation of antiviral agents targeting flavivirus envelope proteins” (J Med Chem, 2008).
